High-throughput results (PubChem)
M18AAP inhibitor = blocks P. falciparum M18 aspartyl aminopeptidase | inhibition, % at 7.35 µM | AID 1822 | recombinant PfM18AAP, H-Glu-NHMec fluorogenic cleavage | actives 1.2% (n = 290,000);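 active = inhibition above the campaign mean inhibition over all tested compounds plus 3 SD, cut at about 28% in these data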;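 also: 0% = plate median of test compound wells and 100% = 2 mM ZnCl2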
HDAC3 inh = human HDAC3 inhibition. actives 0.15% (n = 320,000). recombinant HDAC3, fluorogenic peptide/trypsin coupled, fluorescence. AID 2718. inhibition, % at 8.3 µM; in the data active = inhibition above about 26%, passing the limit was not always enough; inconclusive = no clear call, values can overlap the other calls
Target sequence (O15379 whole entry, looked up): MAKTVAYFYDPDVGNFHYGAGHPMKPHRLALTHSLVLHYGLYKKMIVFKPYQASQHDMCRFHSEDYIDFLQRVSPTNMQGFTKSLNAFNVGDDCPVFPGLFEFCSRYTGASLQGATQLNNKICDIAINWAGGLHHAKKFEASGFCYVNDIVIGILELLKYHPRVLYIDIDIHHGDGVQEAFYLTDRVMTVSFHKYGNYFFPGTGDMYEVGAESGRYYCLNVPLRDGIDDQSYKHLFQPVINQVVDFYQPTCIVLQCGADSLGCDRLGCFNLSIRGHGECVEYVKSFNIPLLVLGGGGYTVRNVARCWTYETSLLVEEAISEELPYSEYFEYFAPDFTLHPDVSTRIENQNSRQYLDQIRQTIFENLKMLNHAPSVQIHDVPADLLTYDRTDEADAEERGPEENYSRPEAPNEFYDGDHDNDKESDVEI
CTSL1 counter = counter-screen for PFM18AAP inhibitors: inhibitors of F. hepatica cathepsin L1. recombinant F. hepatica cathepsin L1, Z-Leu-Arg-MCA fluorescence. inhibition, % at 5.96 µM. actives 0.49% (n = 300,000);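 active = inhibition above the mean of all tested compounds plus 3 SD, set per screening campaign, cut at about 17% in these data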;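 also: 0% = plate median of test compound wells and 100% = 1 µM Z-Phe-Ala-diazomethylketone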
AHR activator = human AHR activation; actives 2.5% (n = 320,000); activation, % at 5 µM; P35869; AHR-responsive luciferase reporter cells, luminescence; in the data active = activation above about 47%;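 also: 0% = vehicle wells and 100% = reference agonist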
FXN GAA850 act = frataxin GAA850 promoter activation | AID 540364 | HEK293 lucGAA850 FXN promoter luciferase reporter, 24 h; percent of 10 µM SAHA response | activation, % at 6 µM | actives 0.56% (n = 360,000);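 active = activation above the average of all compounds screened plus 3 SD, cutoff fixed separately per campaign, cut at about 7.5% in these data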;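 also: 0% = DMSO wells and 100% = 10 µM SAHA wells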
SENP1 FRET inh = SENP1 (human) catalytic domain inhibition. Q9P0U3. AID 624204. actives 0.21% (n = 360,000). recombinant SENP1 catalytic domain, CyPet-SUMO1-YPet FRET cleavage. inhibition, % at 10 µM;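 active = inhibition at least 30% at 10 µM, raw YFP signal under a set limit, fluorescence ratio 0.5 to 1.5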;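 also: 0% = enzyme with DMSO and 100% = no enzyme wells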
Target sequence (Q9P0U3 419-644 limits assumed): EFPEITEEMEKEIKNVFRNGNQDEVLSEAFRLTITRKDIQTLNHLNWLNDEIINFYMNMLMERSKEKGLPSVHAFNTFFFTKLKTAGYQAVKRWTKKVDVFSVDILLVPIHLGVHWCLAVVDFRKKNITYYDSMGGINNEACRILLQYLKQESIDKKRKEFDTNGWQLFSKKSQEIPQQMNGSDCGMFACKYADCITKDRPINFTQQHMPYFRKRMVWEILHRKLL
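Test system: recombinant human SENP1 catalytic domain, His6-tagged / Medium: pH 8 Tris buffer with EDTA, NaCl, BME, BSA, NP40, catalase / Also added: SUMO1 FRET substrate flanked by Cypet and Ypet, 25 nM / Times: 50 min reaction at room temperature / Signal: FRET, CFP and YFP emission / Control set: no-enzyme low control and enzyme-plus-DMSO high control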
* hit, by the source's call; ? = inconclusive; . = no result shown. Shown are actives, neighbours in structure and some others; about 4.2% of the full set was active somewhere.

SMILES | M18AAP inhibitor | HDAC3 inh | CTSL1 counter | AHR activator | FXN GAA850 act | SENP1 FRET inh
C[C@H](CO)N1C[C@H](C)[C@@H](CN(C)S(=O)(=O)c2ccc(F)cc2)Oc2ccc(NS(=O)(=O)c3ccccc3)cc2C1=O | . | 7 | . | -1 | -1 | 2
O=C(NC(=S)Nc1ccccc1N1CCCC1)c1cccs1 | 7 | 1 | 8 | 51* | 4 | -6
Nc1nc2ccccc2n1C(=O)c1cccs1 | 0 | -1 | 2 | 52* | 0 | -4
Cn1cc(/C=N/NC(=O)c2cccc([N+](=O)[O-])c2)c2ccccc21 | 2 | -3 | 2 | 69* | -2 | 3
COc1ccc(OCC(=O)Nc2ccccc2OC)cc1 | -5 | -1 | 3 | 0 | 1 | -1
O=C(Nc1ccccc1)c1cc2ccccc2s1 | . | . | . | . | 2 | 1
COc1ccc(OC)c(C=Nc2ccccc2-c2nc3ccccc3[nH]2)c1 | 4 | -2 | 0 | 87* | 4 | -8
Cc1c(NC(=O)Nc2cccs2)cccc1[N+](=O)[O-] | 15 | 9 | 17* | 15 | 0 | 0
CC(C)NC(=O)C(Cc1ccccc1)N1C(=O)c2ccccc2C1=O (centres undefined) | 2 | 1 | 2 | 55* | -2 | -1
CCC(=O)NNC(=O)c1cc(COc2cc(Cl)cc(Cl)c2)on1 | 26 | 1 | 1 | 2 | 1 | 1
Nc1ccc(N2CCOCC2)c2nonc12 | 17 | 3 | 32* | 0 | 1 | 2
COc1cccc(CC(=O)Nc2cc(S(=O)(=O)N3CCOCC3)ccc2N2CCN(C)CC2)c1 | . | 0 | . | 0 | 1 | 3
Cc1ccc(Sc2ccc(NC(=O)c3ccc(S(C)(=O)=O)cc3Cl)cc2)cc1 | -9 | -18 | 1 | 48* | -2 | -1
Nc1ccccc1C(=O)NCC1(c2ccccc2)CCCC1 | 2 | -17 | 18* | 3 | 2 | -1
O=C(Oc1ccc(C(=S)N2CCOCC2)cc1)c1ccccc1F | 29* | 0 | -5 | 0 | -2 | -1
O=c1c2[nH]c3ccc(F)cc3c2nc2n1CCCS2 | 0 | -10 | -2 | 71* | -1 | 2
O=C(CNC(=O)c1cccc(Cl)c1)Nc1ccc(F)c(F)c1F | -13 | -2 | 7 | -2 | 1 | 2
Nc1nonc1C(=Nc1ccc(Br)cc1)NO | 18 | -11 | -2 | 66* | 2 | 3
COc1cccc2cc3c(=O)n(-c4ccccc4)nc-3oc12 | 15 | 1 | -3 | 49* | -1 | 0
Cc1ccc(NCC(=O)N/N=C/c2ccc(OC(=O)c3ccco3)cc2)cc1 | 1 | 16 | -10 | 59* | 5 | 0
NC(=S)NC1CCS(=O)(=O)C1 (centres undefined) | -10 | -3 | 24* | 7 | -1 | 0
COc1ccccc1NC(=O)c1ccc(S(=O)(=O)N(C)C)cc1 | 2 | 7 | -3 | 10 | 2 | 1
CC1(C)CC(=O)C2=C(C1)Nc1cc(Cl)ccc1S2 | 21 | -4 | -5 | 53* | 1 | 21
CCCCCCC/C=N/Nc1nnc(Cc2ccccc2)c(=O)[nH]1 | 28* | -4 | 6 | 41 | 2 | 2
COc1ccc(/C=C/c2nc3ccccc3c(=O)n2-c2cccc(C(=O)O)c2)cc1 | 5 | -1 | 19* | 0 | 3 | -3
SMILES | M18AAP inhibitor | HDAC3 inh | CTSL1 counter | AHR activator | FXN GAA850 act | SENP1 FRET inh
CCSc1nnc(NC(=O)c2cccc3ccccc23)s1 | 1 | -8 | 0 | 52* | 0 | 2
Cc1ccc(-n2ccnc(SCC(=O)NC3CCCCC3)c2=O)cc1F | . | . | 25* | 3 | 2 | 1
Fc1ccccc1-c1csc(-c2cccnc2)n1 | 4 | 0 | 0 | 8 | 3 | 0
CCc1nc2c(OCCn3cccc3)cccn2c1N(C)C(=O)CC(C)C | . | . | . | . | 0 | -2
CCc1cc2c3c(c(=O)oc2cc1O)CCCC3 | 9 | -168 | 2 | 76* | 0 | -141
CCOc1cc(/C=C2\CN(CC)C/C(=C\c3ccc(O)c(OCC)c3)C2=O)ccc1O | 29* | 11 | 3 | 1 | -13 | 12
COc1ccc(NC(=O)CNCc2cccs2)c(OC)c1 | . | . | . | . | 0 | 3
Cc1ccc(NC(=O)c2ncn[nH]2)cc1 | 5 | -7 | 0 | 11 | 2 | -1
N#CCSc1ccsc1C(=O)Nc1ccc(F)cc1 | -2 | 1 | 3 | 50* | 4 | 1
OCCN(Cc1cccnc1)Cc1ccccn1 | . | . | . | . | -3 | -3
COc1ccc(OC)c(C2CC(=O)N3CN(c4cccc(Cl)c4C)CSC3=C2C#N)c1 (centres undefined) | 38* | 37* | 5 | 1 | -1 | -38
Cc1c(C#N)c(N=CN(C)C)c(C(=O)c2ccc(Br)cc2)n1-c1ccccc1 | 11 | -1 | 5 | 0 | 3 | 2
CN(c1ccc(C(=O)Nc2ccc3c(c2)OCO3)cc1)S(C)(=O)=O | 4 | 3 | 17* | 19 | 4 | 3
CCOC(=O)c1c(/N=C/c2cc(OC)cc([N+](=O)[O-])c2O)sc(C)c1C | 28* | 7 | 1 | 2 | 2 | 7
CCc1ccc(N/C(N)=N/c2nc(CSc3ncccn3)cc(=O)[nH]2)cc1 | -17 | -10 | 2 | 50* | 1 | 1
Cc1cc2cc(C)c3nnc(SCc4ccccn4)n3c2cc1C | 1 | -1 | 0 | 73* | 1 | -1
COc1ccc(C(=S)N2CCOCC2)cc1OC(=O)c1cc(OC)c(OC)c(OC)c1 | 26 | 0 | 1 | 0 | 4 | 2
Cc1cc(C(=O)COC(=O)c2ccc(O)cc2O)c(C)n1C(C)C | . | -2 | . | -1 | 5 | 0
Cn1c(N)c(-c2nc3cccnc3n2C)sc1=S | 4 | -3 | -4 | 51* | 1 | -36
O=C(Nn1c(-c2ccccc2)nc2ccccc2c1=O)c1ccco1 | 2 | -2 | 2 | 58* | 0 | 2
CC(=NCCCn1ccnc1)C1=C(O)c2ccccc2C1=O | 1 | 5 | 1 | 23 | 2 | 1
Cc1cccc2c1c1ccc3c(c1n2C)C(=O)C=CC3=O | 5 | . | . | . | 0 | 22
COc1cc(C2CC(c3cccs3)=NN2C(=O)CCl)ccc1OC(F)F (centres undefined) | 13 | 10 | 59* | 2 | -10 | -24
CCn1c(NC(=S)Nc2ccccc2)nc2ccccc21 | -3 | 4 | 1 | 56* | 0 | 1
CC(C)NC(=O)C1(C)CN(S(C)(=O)=O)CC(=O)N1C1CCN(Cc2ccccc2)CC1 (centres undefined) | . | . | . | . | . | -1
